Consider eight compounds from ChEMBL document CHEMBL4837210 (Eur J Med Chem, 2021).

Values after ≈ are worked out from the molar mass of the structure shown.

Test [1] has as its system Streptococcus pyogenes. The test can be described thus: Antibacterial activity against erythromycin-resistant Streptococcus pyogenes 2 assessed as bacterial growth inhibition incubated for 24 hrs by CLSI protocol based broth microdilution method. In kind it is functional. In general terms: Dilution methods test growth across graded concentrations, often in twofold steps.

Test [2] has as its system Enterococcus faecium. Nature of the test: Antibacterial activity against vancomycin-susceptible Enterococcus faecium ATCC19434 assessed as bacterial growth inhibition incubated for 24 hrs by CLSI protocol based broth microdilution method. The conditions noted are these: ATCC19434, 24 h.
Test [3] deals with Enterococcus faecalis. Nature of the test: Antibacterial activity against vancomycin-susceptible Enterococcus faecalis ATCC 29212 assessed as bacterial growth inhibition incubated for 24 hrs by CLSI protocol based broth microdilution method. The format is functional.
The subject of test [4] is Enterococcus faecalis. The test can be described thus: Antibacterial activity against vancomycin-resistant Enterococcus faecalis ATCC 51299 assessed as bacterial growth inhibition incubated for 24 hrs by CLSI protocol based broth microdilution method. The format is functional.
In test [5] the test system is Escherichia coli. The test can be described thus: Antibacterial activity against penicillin-susceptible Escherichia coli ATCC 25922 assessed as inhibition of bacterial growth measured by broth microdilution method. The format is functional. The conditions noted are these: time 24 hrs. The gist of the method: (§1)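 Broth microdilution in Mueller Hinton broth. A 0.5 McFarland suspension was diluted tenfold, giving an inoculum of 1.5 × 10⁷ cfu/mL. This was added to 2-fold serial compound dilutions from […]. Plates were incubated aerobically at 37 °C for 24 h. MIC was the lowest concentration with no visible turbidity.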

Test [6] deals with Bacillus subtilis. Nature of the test: Antibacterial activity against penicillin-susceptible Bacillus subtilis ATCC 9372 assessed as bacterial growth inhibition incubated for 24 hrs by CLSI protocol based broth microdilution method. The format is functional.
In test [7] the test system is Staphylococcus aureus. Nature of the test: Antibacterial activity against penicillin-resistant Staphylococcus aureus assessed as inhibition of bacterial growth measured by broth microdilution method. In kind it is functional. The following applies: time 24 hrs. A digest of the protocol:
(§2)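 Broth microdilution MIC. A 0.5 McFarland suspension was diluted 10-fold and added at 1.5 × 10⁷ cfu/mL to 2-fold dilutions (0.125–64) in Mueller Hinton broth. Incubated aerobically 24 h at 37 °C. MIC was the lowest concentration with no visible turbidity.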

For test [8], the system named is Bacillus pumilus. The test can be described thus: Antibacterial activity against penicillin-susceptible Bacillus pumilus CMCC 63202 assessed as bacterial growth inhibition by broth dilution method. In kind it is functional. The conditions noted are these: time 24 hrs. The gist of the method: as §1
The subject of test [9] is Staphylococcus aureus. The test can be described thus: Antibacterial activity against methicillin-resistant Staphylococcus aureus ATCC 43300 assessed as inhibition of bacterial growth by broth microdilution method. In kind it is functional. The conditions noted are these: time 24 hrs. A digest of the protocol: as §2
The subject of test [10] is Staphylococcus aureus. The test can be described thus: Antibacterial activity against Staphylococcus aureus assessed as inhibition of bacterial growth measured by broth microdilution method. The conditions noted are these: time 24 hrs. The format is functional. A digest of the protocol: as §1
For test [11], the system named is Staphylococcus aureus. Nature of the test: Antibacterial activity against erythromycin-susceptible Staphylococcus aureus ATCC 25923 assessed as bacterial growth inhibition incubated for 24 hrs by CLSI protocol based broth microdilution method. The format is functional.
For test [12], the system named is Enterococcus faecium. The test can be described thus: Antibacterial activity against vancomycin-resistant Enterococcus faecium ATCC 51559 assessed as bacterial growth inhibition incubated for 24 hrs by CLSI protocol based broth microdilution method. The following applies: ATCC 51559, 24 h.
Test [13] relates to Staphylococcus epidermidis. The test can be described thus: Antibacterial activity against penicillin-resistant Staphylococcus epidermidis assessed as inhibition of bacterial growth measured by broth microdilution method. In kind it is functional. The following applies: time 24 hrs.
Test [14] relates to Streptococcus pyogenes. The test can be described thus: Antibacterial activity against erythromycin-susceptible Streptococcus pyogenes clinical isolate 1 assessed as bacterial growth inhibition incubated for 24 hrs by CLSI protocol based broth microdilution method. The format is functional.
The subject of test [15] is Pseudomonas aeruginosa. The test can be described thus: Antibacterial activity against penicillin-susceptible Pseudomonas aeruginosa ATCC27853 assessed as bacterial growth inhibition incubated for 24 hrs by CLSI protocol based broth microdilution method. The format is functional.
The test system of test [16] is Staphylococcus aureus. Nature of the test: Bactericidal activity against penicillin-resistant Staphylococcus aureus measured after 24 hrs by CLSI protocol based method. The format is functional. The gist of the method: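 MBC after broth microdilution. After 24 h, aliquots from clear wells were plated on tryptic soy agar and incubated aerobically 24 h at 37 °C. MBC was the lowest concentration giving no colonies.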

Test [17] deals with Bacillus subtilis. Nature of the test: Bactericidal activity against penicillin-susceptible Bacillus subtilis ATCC 9372 measured after 24 hrs by CLSI protocol based method. The format is functional. The gist of the method:
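MBC followed on from the 24 h broth microdilution MIC plates. Aliquots from clear wells were spread on tryptic soy agar and incubated aerobically at 37 °C for 24 h. MBC was the minimum concentration giving no colonies.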

By MIC is commonly meant the smallest concentration in the dilution series that meets the test's criterion for growth inhibition. Turning to `Cc1cccc(C#Cc2c3ccccc3[n+](C)c3ccccc23)c1.[I-]`, the minimal inhibitory concentration (MIC) in test [1] is 4 µg/mL; in test [2] it was 8 µg/mL; in test [3] it was 4 µg/mL; in test [4], 8 µg/mL; in [5] it was greater than 64 µg/mL; in test [6], 2 µg/mL. Moreover, the MIC in test [7] was 2 µg/mL; in [8], 2 µg/mL; in [9] it was 2 µg/mL; in test [10] it was 2 µg/mL; in test [11], 2 µg/mL; in test [12], 4 µg/mL. For the same compound, the minimum inhibitory concentration (MIC) in test [13] was 4 µg/mL; in [14] it was 4 µg/mL; in [15], greater than 64 µg/mL.

On to `CCc1ccc(C#Cc2c3ccccc3[n+](C)c3ccccc23)cc1.[I-]`, for which the MIC in test [1] was 4 µg/mL; in test [2], 4 µg/mL; in [3], 2 µg/mL; in test [4], 8 µg/mL; in [5], greater than 64 µg/mL; in test [6], 2 µg/mL. In addition, the minimal inhibitory concentration (MIC) in test [7] turned out to be 4 µg/mL; in [8] it was 2 µg/mL; in [9], 2 µg/mL; in test [10] it was 2 µg/mL; in test [11] it was 2 µg/mL; in test [12], 4 µg/mL. In addition, the minimal inhibitory concentration (MIC) is 8 µg/mL in test [13], 4 µg/mL in test [14] and greater than 64 µg/mL in test [15].

Take `C[n+]1c2ccccc2c(-c2ccc(-c3ccccc3)cc2)c2ccccc21.[I-]`: the MIC came out at 1 µg/mL in test [1]; 4 µg/mL in test [2]; 4 µg/mL in test [3]; 4 µg/mL in [4]; 64 µg/mL in test [5]; 1 µg/mL in test [6]. Besides, the minimum inhibitory concentration (MIC) in test [7] worked out at 8 µg/mL; in test [8] it was 1 µg/mL; in [9], 16 µg/mL; in [10], 0.25 µg/mL; in [11], 0.125 µg/mL; in test [12] it was 2 µg/mL. In addition, the MIC was 2 µg/mL in [13], 0.5 µg/mL in [14] and greater than 64 µg/mL in test [15].

With `COc1ccc2cc3[n+](cc2c1OC)CCc1cc2c(cc1-3)OCO2.[Cl-]` [BERBERINE CHLORIDE], the minimum inhibitory concentration (MIC) in test [1] was 64 µg/mL; in [2], greater than 64 µg/mL; in test [3], greater than 64 µg/mL; in test [4], greater than 64 µg/mL; in [5] it was greater than 64 µg/mL; in [6] it was greater than 64 µg/mL. The MIC in test [8] was greater than 64 µg/mL; in [9], greater than 64 µg/mL; in test [10], greater than 64 µg/mL; in test [11], 64 µg/mL; in test [12], greater than 64 µg/mL; in test [13] it was greater than 64 µg/mL. Moreover, the minimal inhibitory concentration (MIC) in test [14] and in [15] was greater than 64 µg/mL each time.

As to `CCCCc1ccc(-c2c3ccccc3[n+](C)c3ccccc23)cc1.[I-]`, the MIC stood at 2 µg/mL in test [1]; 4 µg/mL in test [2]; 4 µg/mL in test [3]; 4 µg/mL in test [4]; 64 µg/mL in [5]; 0.5 µg/mL in test [6]. In addition, the minimal inhibitory concentration (MIC) in test [7] is 8 µg/mL; in test [8] it was 1 µg/mL; in [9], 2 µg/mL; in [10], less than 0.125 µg/mL; in test [11], 0.03 µg/mL; in [12], 2 µg/mL. Moreover, the MIC was 2 µg/mL in [13], 1 µg/mL in test [14] and greater than 64 µg/mL in [15].

Broadly, the MBC is the lowest tested concentration that kills the bacteria rather than only halting them. Low values mean greater bactericidal potency, high ones weaker bactericidal potency. For `CC(=O)NC[C@H]1CN(c2ccc(N3CCOCC3)c(F)c2)C(=O)O1` [LINEZOLID], the MIC in [1] is 1 µg/mL (≈ 2.96 µM); in [5] it was greater than 64 µg/mL; in test [6], 0.5 µg/mL (≈ 1.48 µM); in [8], 2 µg/mL (≈ 5.93 µM); in test [13], 4 µg/mL (≈ 11.9 µM); in [14], 1 µg/mL (≈ 2.96 µM). The MIC in [15] is greater than 64 µg/mL. Besides, the minimum bactericidal concentration (MBC) in [16] came out at 16 µg/mL (≈ 47.4 µM); in test [17] it was 64 µg/mL (≈ 190 µM).

Take `C[n+]1c2ccccc2c(/C=C/c2ccc(Cl)cc2Cl)c2ccccc21.[I-]`: the MIC amounted to 0.5 µg/mL in test [1]; 4 µg/mL in test [2]; 2 µg/mL in test [3]; 8 µg/mL in test [4]; 32 µg/mL in test [5]; 0.5 µg/mL in [6]. Further, the MIC in [7] came out at 2 µg/mL; in [8], 2 µg/mL; in test [9], 1 µg/mL; in [10] it was 1 µg/mL; in test [11] it was 0.5 µg/mL; in [12], 4 µg/mL. In addition, the MIC in test [13] was 2 µg/mL; in [14] it was 0.25 µg/mL; in test [15] it was greater than 64 µg/mL.

With `C[n+]1c2ccccc2cc2ccccc21.[I-]`, the minimum inhibitory concentration (MIC) in test [1], in test [2], in test [3], in test [4], in test [5] and in [6] was greater than 64 µg/mL in each case. Further, the minimal inhibitory concentration (MIC) in test [8], in [9], in test [10], in test [11], in test [12] and in test [13] was greater than 64 µg/mL throughout. Also, the MIC in test [14] and in test [15] was greater than 64 µg/mL in each case.
